Experiments:
[1] = tested on: AR protein level in T98G cells; test: AR downregulation in T98G cells by Western blotting; type: cell-based, human; details: for AR downregulation activity at 100 nM / AR downregulation activity at 50 nM: 12 h; for AR protein level: 25, 50, and 100 nM
In short: (§1)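 Cells in 6-well plates treated with test compound or DMSO (T98G screens at 100 or 50 nM for 12 h). Lysed in RIPA with protease inhibitors (10 min on ice), spun at 10,000g for 10 min, protein by BCA. 50 µg resolved on 10% SDS-PAGE, transferred to PVDF, blocked 2 h in 5% milk/TBS-T. Anti-AR or anti-AR-V7 primary overnight at 4 °C, secondary 60 min at RT, chemiluminescence. Band gray values quantified.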

[2] = tested on: AR-overexpressed GBM cell lines U87 and T98G; type: cell-based, human; details: summary of Table 1
In short: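 MTT assay in T98G and U87 cells kept in RPMI1640 or DMEM with 10% FBS and penicillin/streptomycin at 37 °C, 5% CO2. MTT 1 mg/mL for 2 h at 37 °C, formazan dissolved in DMSO, A570 read. Eight replicates; IC50 by nonlinear regression.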

[3] = tested on: AR protein level in U87 cells; test: AR downregulation in U87 cells by Western blotting; type: cell-based, human; details: 25, 50, and 100 nM
In short: as §1

[4] = tested on: AR-V7 in T98G cells; test: Mutated AR; type: cell-based, human; details: Western blotting
In short: as §1

[5] = target: T1, α-crystallin (chaperone function domain of HSP27) (Bos taurus, UniProt P02470+P02510); test: HSP27 chaperone activity assay; type: biochemical; details: for inhibition of in vitro chaperone function of HSP27: 10 μM (Figure 3), α-crystallin present; for interference with DTT-induced insulin aggregation: without chaperone protein, 10 μM or below
T1 sequence (P02470 1-173): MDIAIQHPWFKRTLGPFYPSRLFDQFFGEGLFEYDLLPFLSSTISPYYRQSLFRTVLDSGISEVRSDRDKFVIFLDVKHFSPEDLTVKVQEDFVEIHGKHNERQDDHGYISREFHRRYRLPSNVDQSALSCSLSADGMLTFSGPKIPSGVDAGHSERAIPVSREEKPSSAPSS
T1 sequence (P02510 1-175): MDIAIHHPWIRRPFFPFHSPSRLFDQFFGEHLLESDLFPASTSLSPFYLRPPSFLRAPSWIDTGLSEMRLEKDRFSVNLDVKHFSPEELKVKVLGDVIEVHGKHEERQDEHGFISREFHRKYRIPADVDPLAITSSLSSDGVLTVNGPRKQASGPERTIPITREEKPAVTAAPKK
In short: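 Chaperone assay: insulin (from 1 mg/mL stock) with α-crystallin, the HSP27 chaperone domain (from 5 mg/mL stock), and test compound in PBS. Preincubated 5 min at 37 °C, then aggregation started with DTT (from 1 M stock). A400 read every 3 min for up to 2 h. Controls were insulin with or without α-crystallin in 0.1% DMSO. Three independent experiments, each in triplicate; mean curves.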

[6] = tested on: AR in U87 cells; test: AR immunofluorescence assay in U87 cells; type: cell-based, human; details: 50 nM, 12 h, compared to the control
In short: (§2)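 Cells were grown on coverslips for 24 h, then given test compound at 50 nM for 12 h. Fixed in 4% paraformaldehyde (10 min), permeabilized with 0.1% Triton X-100 (10 min) and blocked in 1% BSA (30 min). Anti-AR primary 1 h, fluorescent secondary 1 h, nuclei stained with DAPI 1 µg/mL for 10 min, then imaged by fluorescence microscopy.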

[7] = tested on: AR in T98G cells; test: AR immunofluorescence assay in T98G cells; type: cell-based, human; details: 50 nM, 12 h, compared to the control
In short: as §2

[8] = tested on: U87 xenograft tumor; test: U87 xenograft tumor model in nude mice; type: in vivo; details: for nude mice body weight / tumor size / tumor weight: 20 mg/kg IP every other day; for nude mice body weight / tumor size: 2 weeks; for tumor size / tumor weight / AR protein level in tumors: vs control; for tumor weight: end of experiment; for AR protein level in tumors: 20 mg/kg IP, Western blotting of tumor lysates
In short: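 Nude mice (5–6 weeks) received U87 cells (5 × 10^6 in PBS) subcutaneously into both flanks; n = 4/group, 8 tumors/group. At about 50 mm3, mice got vehicle (DMSO) or test compound 20 mg/kg in PBS IP three times weekly for 14 days. Calipers three times weekly, V = 2/3 d1 × d2², body weight recorded. At end: CO2 euthanasia, tumors weighed, two tumors per mouse pooled and homogenized in RIPA for AR blotting.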

[9] = Maximum-tolerated dose; type: in vivo; details: 100 mg/kg per day IP for 10 days; for body weight growth rate / hematology, profile of the blood / tissue staining (H&E) of kidney, spleen, lung, liver, and heart: vs control group
In short: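 Twelve C57BL/6 mice randomised into three groups (vehicle DMSO, or test compound in PBS), dosed IP daily and euthanised after 10 days. Body weight recorded daily. Nonfasted cardiac blood drawn immediately after euthanasia for automated haematology analysis. Heart, liver, spleen, lung and kidney rinsed in PBS, formalin-fixed, ethanol-dehydrated, xylene-cleared, paraffin-embedded and H&E-stained.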

COc1ccc(OC)c(COc2cc(NC(=O)c3ccc(OC(F)(F)F)cc3)ccc2NS(C)(=O)=O)c1 [Compound 33, N-(3-((2,5-Dimethoxybenzyl)oxy)-4-(methylsulfonamido)phenyl)-4-(trifluoromethoxy)benzamide]
AR downregulation activity at 100 nM [1]: significant AR downregulation activity

COc1ccc(OC)c(COc2cc(NC(=O)c3ccccc3C)ccc2NS(C)(=O)=O)c1 [Compound 34, N-(3-((2,5-Dimethoxybenzyl)oxy)-4-(methylsulfonamido)phenyl)-2-methylbenzamide]
AR downregulation activity at 100 nM [1]: significant AR downregulation activity

CCCCCC(=O)Nc1ccc(NS(C)(=O)=O)c(OCc2cc(OC)ccc2OC)c1 [Compound 30, N-(3-((2,5-Dimethoxybenzyl)oxy)-4-(methylsulfonamido)phenyl)hexanamide]
activity in GBM cell growth inhibition (SAR wording) [2]: lower activity

COc1ccc(OC)c(COc2cc(NC(=O)COCC(=O)Nc3ccc(NS(C)(=O)=O)c(OCc4cc(OC)ccc4OC)c3)ccc2NS(C)(=O)=O)c1 [Compound 38, 2,2′-Oxybis(N-(3-((2,5-dimethoxybenzyl)oxy)-4-(methylsulfonamido)phenyl)acetamide)]
activity in GBM cell growth inhibition (SAR wording) [2]: poor activity

COc1ccc(OC)c(COc2cc(NC(=O)c3ccc([N+](=O)[O-])cc3)ccc2NS(C)(=O)=O)c1 [Compound 13, N-(3-((2,5-Dimethoxybenzyl)oxy)-4-(methylsulfonamido)phenyl)-4-nitrobenzamide]
AR downregulation activity at 100 nM [1]: significant AR downregulation activity

COc1ccc(OC)c(COc2cc(NC(=O)c3ccno3)ccc2NS(C)(=O)=O)c1 [Compound 36, N-(3-((2,5-Dimethoxybenzyl)oxy)-4-(methylsulfonamido)phenyl)isoxazole-5-carboxamide]
activity in GBM cell growth inhibition (SAR wording) [2]: lower activity
AR downregulation activity at 100 nM [1]: significant AR downregulation activity

COc1ccc(OC)c(COc2cc(NC(=O)c3cccs3)ccc2NS(C)(=O)=O)c1 [Compound 35, N-(3-((2,5-Dimethoxybenzyl)oxy)-4-(methylsulfonamido)phenyl)thiophene-2-carboxamide]
activity in GBM cell growth inhibition (SAR wording) [2]: lower activity
AR downregulation activity at 100 nM [1]: significant AR downregulation activity

COc1ccc(OC)c(COc2cc(NC(=O)OCCOCCOCCOC(=O)Nc3ccc(NS(C)(=O)=O)c(OCc4cc(OC)ccc4OC)c3)ccc2NS(C)(=O)=O)c1 [Compound 40, (Ethane-1,2-diylbis(oxy))bis(ethane-2,1-diyl)bis((3-((2,5-dimethoxybenzyl)oxy)-4-(methylsulfonamido)phenyl)carbamate)]
activity in GBM cell growth inhibition (SAR wording) [2]: poor activity

COc1ccc(OC)c(COc2cc(NC(=O)c3ccc(NC(=O)COCC(=O)Nc4ccc(C(=O)Nc5ccc(NS(C)(=O)=O)c(OCc6cc(OC)ccc6OC)c5)cc4)cc3)ccc2NS(C)(=O)=O)c1 [Compound 42, 4,4′-((2,2′-Oxybis(acetyl))bis(azanediyl))bis(N-(3-((2,5-dimethoxybenzyl)oxy)-4-(methylsulfonamido)phenyl)benzamide)]
activity in GBM cell growth inhibition (SAR wording) [2]: poor activity

COc1ccc(OC)c(COc2cc(NC(=O)c3cccc(Br)c3)ccc2NS(C)(=O)=O)c1 [Compound 15, 3-Bromo-N-(3-((2,5-dimethoxybenzyl)oxy)-4-(methylsulfonamido)phenyl)benzamide]
AR downregulation activity at 100 nM [1]: significant AR downregulation activity

COc1ccc(OC)c(COc2cc(NC(=O)c3ccc4ccccc4c3)ccc2NS(C)(=O)=O)c1 [Compound 26, N-(3-((2,5-Dimethoxybenzyl)oxy)-4-(methylsulfonamido)phenyl)-2-naphthamide]
AR downregulation activity at 50 nM [1]: potent AR downregulation activity
AR downregulation activity at 100 nM [1]: significant AR downregulation activity
AR protein level [1]: significantly downregulate
AR protein level [3]: significantly downregulate
mutated AR (AR-V7) level [4]: downregulate
inhibition of in vitro chaperone function of HSP27 [5]: significantly inhibit
interference with DTT-induced insulin aggregation [5]: do not interfere
fluorescence intensities of AR [6]: decreased
fluorescence intensities of AR [7]: decreased
nude mice body weight [8]: not affected
tumor size [8]: significantly decreased
tumor weight [8]: significantly decrease
AR protein level in tumors [8]: significantly decreased
condition observation (signs of toxicity such as dehydration, acute pain, or distress) [9]: do not show any sign of toxicity
body weight growth rate [9]: no growth rate difference
hematology, profile of the blood [9]: no change
tissue staining (H&E) of kidney, spleen, lung, liver, and heart [9]: no substantial histological abnormalities

COc1ccc(OC)c(COc2cc(NC(=O)OCCOC(=O)Nc3ccc(NS(C)(=O)=O)c(OCc4cc(OC)ccc4OC)c3)ccc2NS(C)(=O)=O)c1 [Compound 39, Ethane-1,2-diylbis((3-((2,5-dimethoxybenzyl)oxy)-4-(methylsulfonamido)phenyl)carbamate)]
activity in GBM cell growth inhibition (SAR wording) [2]: poor activity

COc1ccc(OC)c(COc2cc(NC(=O)CCCC(=O)Nc3ccc(NS(C)(=O)=O)c(OCc4cc(OC)ccc4OC)c3)ccc2NS(C)(=O)=O)c1 [Compound 37, N1,N5-Bis(3-((2,5-dimethoxybenzyl)oxy)-4-(methylsulfonamido)phenyl)glutaramide]
activity in GBM cell growth inhibition (SAR wording) [2]: poor activity
AR downregulation activity at 100 nM [1]: significant AR downregulation activity

COc1ccc(OC)c(COc2cc(NC(=O)c3ccc4c(c3)OCO4)ccc2NS(C)(=O)=O)c1 [Compound 4, N-(3-((2,5-Dimethoxybenzyl)oxy)-4-(methylsulfonamido)phenyl)benzo[d][1,3]dioxole-5-carboxamide]
AR downregulation activity at 50 nM [1]: potent AR downregulation activity
AR downregulation activity at 100 nM [1]: significant AR downregulation activity
AR protein level [1]: significantly downregulate
AR protein level [3]: significantly downregulate
mutated AR (AR-V7) level [4]: downregulate
inhibition of in vitro chaperone function of HSP27 [5]: significantly inhibit
inhibition at 10 µM ([5]; read-out: inhibition of the chaperone function): > 50%
interference with DTT-induced insulin aggregation [5]: do not interfere
fluorescence intensities of AR [6]: decreased
fluorescence intensities of AR [7]: decreased
nude mice body weight [8]: not affected
tumor size [8]: significantly decreased
tumor weight [8]: significantly decrease
AR protein level in tumors [8]: significantly decreased
condition observation (signs of toxicity such as dehydration, acute pain, or distress) [9]: do not show any sign of toxicity
body weight growth rate [9]: no growth rate difference
hematology, profile of the blood [9]: no change
tissue staining (H&E) of kidney, spleen, lung, liver, and heart [9]: no substantial histological abnormalities

COc1ccc(OC)c(COc2cc(NC(=O)c3ccc(SC)cc3)ccc2NS(C)(=O)=O)c1 [Compound 19, N-(3-((2,5-Dimethoxybenzyl)oxy)-4-(methylsulfonamido)phenyl)-4-(methylthio)benzamide]
AR downregulation activity at 100 nM [1]: significant AR downregulation activity

From paper PMC11068032 (Journal of medicinal chemistry, 2023)
